Consider 30 compounds from ChEMBL document CHEMBL3817733, “Discovery of a novel small molecule agonist scaffold for the APJ receptor” (Bioorg Med Chem, 2016).

The structures appear in SMILES notation. Calls of active or inactive are those of the source. The rule behind the calls is not given here.

In test [1] the target is T1, Apelin receptor (Homo sapiens, UniProt P35414).
T1 sequence (P35414 whole entry): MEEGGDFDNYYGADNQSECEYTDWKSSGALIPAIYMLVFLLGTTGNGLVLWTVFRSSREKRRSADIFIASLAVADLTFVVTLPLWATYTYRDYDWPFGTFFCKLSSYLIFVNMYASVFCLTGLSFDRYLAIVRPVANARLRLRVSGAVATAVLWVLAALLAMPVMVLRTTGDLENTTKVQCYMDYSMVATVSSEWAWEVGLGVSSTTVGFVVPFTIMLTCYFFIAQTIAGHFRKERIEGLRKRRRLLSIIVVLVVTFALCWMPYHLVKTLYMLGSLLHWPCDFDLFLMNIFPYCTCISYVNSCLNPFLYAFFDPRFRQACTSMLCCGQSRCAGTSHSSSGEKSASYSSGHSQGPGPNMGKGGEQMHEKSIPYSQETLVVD
Kind of test: Agonist activity at human APJ receptor expressed in cells c-expressing Galphaq16 assessed as calcium mobilization by FLIPR assay. The format is functional, cell-based. In short, it runs like this:
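Human APJ-Gαq16 stable cells lifted non-enzymatically, plated 30,000/well, grown 24 h at 37 C to confluence. Loaded with Calcium 5 dye in HBSS with 20 mM HEPES, 1% BSA, 10 µM probenecid, 1 h at 37 C. FLIPR Tetra read ~17 sec baseline, then added agonist at 10x; pyr-apelin-13 as reference.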
(Calcium flux is commonly read through the fluorescence of an indicator in the cells.)

The target in test [2] is Neurotensin receptor type 1 (Rattus norvegicus) (UniProt P20789). Briefly: Agonist activity at rat NTS1 receptor expressed in CHOK1 cells assessed as calcium mobilization by FLIPR assay. The test is classed as functional, cell-based. The following applies: CHO-K1.
The target of test [3] is T2, Neurotensin receptor type 2 (Rattus norvegicus) (UniProt Q63384).
T2 sequence (whole entry): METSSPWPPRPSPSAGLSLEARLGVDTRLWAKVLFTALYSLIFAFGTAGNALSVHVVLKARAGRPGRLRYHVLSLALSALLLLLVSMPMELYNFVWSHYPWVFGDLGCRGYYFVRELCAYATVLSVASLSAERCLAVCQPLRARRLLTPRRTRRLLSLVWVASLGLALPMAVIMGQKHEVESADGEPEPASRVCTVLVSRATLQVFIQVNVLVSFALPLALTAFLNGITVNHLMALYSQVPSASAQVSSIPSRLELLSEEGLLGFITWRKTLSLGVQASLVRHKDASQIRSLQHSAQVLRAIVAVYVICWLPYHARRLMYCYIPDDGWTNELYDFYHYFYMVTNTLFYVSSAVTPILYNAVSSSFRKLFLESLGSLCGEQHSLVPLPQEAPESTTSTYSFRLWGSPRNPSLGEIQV
Kind of test: (§1) Partial agonist activity at rat NTS2 receptor expressed in CHOK1 cells assessed as calcium mobilization by FLIPR assay. Particulars: CHO-K1. The test is classed as functional, cell-based.

Test [4] has as its target T3, Neurotensin receptor type 2 (Rattus norvegicus, UniProt Q63384).
T3 sequence (Q63384 whole entry): T2 sequence (whole entry)
Described as §1. The format is functional, cell-based, CHO-K1.

Test [5] addresses Neurotensin receptor type 1 (Rattus norvegicus) (UniProt P20789). Briefly: Antagonist activity against rat NTS1 receptor expressed in CHOK1 cells assessed as calcium mobilization by FLIPR assay. The format is functional, cell-based. The following applies: CHO-K1.
The target in test [6] is T1, Apelin receptor. Kind of test: Displacement of [125I]-apelin13 from human APJ receptor expressed in CHOK1 cell membranes after 2 hrs by scintillation counting. Also noted: species or system CHO-K1.

Chain of Neurotensin receptor type 1 (Rattus norvegicus) (P20789 whole entry): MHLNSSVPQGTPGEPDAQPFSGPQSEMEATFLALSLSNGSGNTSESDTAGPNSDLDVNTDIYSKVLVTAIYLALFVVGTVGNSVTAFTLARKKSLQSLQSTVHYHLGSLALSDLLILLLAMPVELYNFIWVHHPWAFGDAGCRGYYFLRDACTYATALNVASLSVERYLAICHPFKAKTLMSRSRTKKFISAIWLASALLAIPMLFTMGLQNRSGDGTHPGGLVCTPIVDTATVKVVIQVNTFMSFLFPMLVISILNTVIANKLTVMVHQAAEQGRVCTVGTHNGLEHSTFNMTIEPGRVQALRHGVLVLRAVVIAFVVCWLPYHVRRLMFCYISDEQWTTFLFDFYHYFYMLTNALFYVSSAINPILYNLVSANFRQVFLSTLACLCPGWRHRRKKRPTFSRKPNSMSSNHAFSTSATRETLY

For orientation: EC50 means the concentration at which the effect is half-maximal. Consider `COc1cccc(OC)c1-c1cc(C(=O)N[C@@H](CCCCNC(=O)OC(C)(C)C)C(=O)O)nn1-c1ccc(F)cc1`, for which, on Apelin receptor [1], the 50% effective concentration (EC50) was over 30 µM.
With `COc1cccc(OC)c1-c1cc(C(=O)N[C@@H](C(=O)O)C2CCCCC2)nn1-c1ccc(F)cc1`, the EC50 on Apelin receptor [1] is over 30 µM.
Same read-out and setting: with `COc1cccc(OC)c1-c1cc(C(=O)N[C@@H](CCCCN)C(=O)O)nn1-c1ccc(F)cc1` the figure was over 30 µM.
For orientation: Emax means the maximal effect, on the per cent scale that the assay sets. Take `COc1cccc(OC)c1-c1cc(C(=O)N[C@@H](CCC2CCCCC2)CC(=O)O)nn1-c1ccc(F)cc1`: the outcome in test [2] and in test [5] was inactive. Also, the Emax in test [3] came out at 23%. Also, the EC50 in test [4] came to 3.41 µM.
In the case of `O=C(N[C@H](C(=O)O)C1CCCCC1)c1cc(-c2ccccc2)n(-c2ccc(F)cc2)n1`, the EC50 on Apelin receptor [1] is over 30 µM.
Same read-out and setting: with `COc1cccc(OC)c1-c1cc(C(=O)NC2(C(=O)O)C3CC4CC(C3)CC2C4)nn1-c1ccc(F)cc1` (configuration not stated) the figure was over 30 µM.
In the case of `Cc1cc(C(=O)N[C@H](C(=O)O)C2CCCCC2)nn1-c1ccc(F)cc1`, at Apelin receptor [1], the EC50 is over 30 µM.
As to `COc1cccc(OC)c1-c1cc(C(=O)Nc2ccccc2C(=O)O)nn1-c1ccc(F)cc1`, on Apelin receptor [1], the EC50 was over 30 µM.
On to `COc1cccc(OC)c1-c1cc(C(=O)N[C@@H](Cc2ccccc2)C(=O)O)nn1-c1ccc(F)cc1`, for which, on Apelin receptor [1], the EC50 was over 30 µM.
With `O=C(N[C@H](C(=O)O)C1CCCCC1)c1cc(-c2c(O)cccc2O)n(-c2ccc(F)cc2)n1`, the EC50 on Apelin receptor [1] is over 30 µM.
One may read the Ki as the equilibrium dissociation constant of an inhibitor or competing ligand from its target. The low end stands for tighter binding, the high end for weaker binding. `COc1cccc(OC)c1-c1cc(C(=O)N[C@@H](CCc2ccccc2)CC(=O)O)nn1-c1ccc(F)cc1`: the EC50 at Apelin receptor [1] was 3 µM. Affinity on Apelin receptor [6] was put at a Ki of 3 µM.
Consider `COc1cccc(OC)c1-c1cc(C(=O)N[C@H](C(=O)NCc2ccccc2)C2CCCCC2)nn1-c1ccc(F)cc1`, for which, at Apelin receptor [1], the EC50 was over 30 µM.
On the same count and under the same terms, with `COc1cccc(OC)c1-c1cc(C(=O)N[C@H](C(=O)NO)C2CCCCC2)nn1-c1ccc(F)cc1` the figure was over 30 µM; with `COc1cccc(O)c1-c1cc(C(=O)N[C@H](C(=O)O)C2CCCCC2)nn1-c1ccc(F)cc1`, over 30 µM.
In the case of `COc1cccc(OC)c1-c1cc(C(=O)NC2(C(=O)O)CCCCC2)nn1-c1ccc(F)cc1`, on Apelin receptor [1], the EC50 was over 30 µM.
As for `COc1cccc(OC)c1-c1cc(C(=O)N[C@H](CC(=O)O)CC(C)C)nn1-c1ccc(F)cc1`, the EC50 on Apelin receptor [1] stood at 9.4 µM. This compound had a Ki at Apelin receptor [6] of 0.6 µM.
On to `COC(=O)[C@@H](NC(=O)c1cc(-c2c(OC)cccc2OC)n(-c2ccc(F)cc2)n1)C1CCCCC1`, for which, at Apelin receptor [1], the EC50 was over 30 µM.
The same measure, in the same setting: with `COC(=O)CNC(=O)[C@@H](NC(=O)c1cc(-c2c(OC)cccc2OC)n(-c2ccc(F)cc2)n1)C1CCCCC1` the figure was over 30 µM; with `COc1cccc(OC)c1-c1cc(C(=O)N[C@H](C(=O)O)c2ccccc2)nn1-c1ccc(F)cc1`, over 30 µM; with `COc1cccc(OC)c1-c1cc(C(=O)N[C@H]2CC[C@H](C(=O)O)CC2)nn1-c1ccc(F)cc1`, over 30 µM.
For the compound `COc1cccc(OC)c1-c1cc(C(=O)N[C@H](C(=O)N(C)C)C2CCCCC2)nn1-c1ccc(F)cc1`, the EC50 at Apelin receptor [1] was over 30 µM.
`COc1cccc(OC)c1-c1cc(C(=O)NC(CC(=O)O)C2CCCCC2)nn1-c1ccc(F)cc1` (single isomer, unassigned): the result in test [2] and in test [5] was inactive. The Emax in test [3] is 57%.
For the compound `COc1cccc(OC)c1-c1cc(C(=O)N[C@H](C(N)=O)C2CCCCC2)nn1-c1ccc(F)cc1`, the EC50 on Apelin receptor [1] is over 30 µM.
In the case of `COc1cccc(OC)c1-c1cc(C(=O)N[C@H](C(=O)NCC(=O)O)C2CCCCC2)nn1-c1ccc(F)cc1`, the EC50 at Apelin receptor [1] was over 30 µM.
Same read-out and setting: with `COc1cccc(OC)c1-c1cc(C(=O)N[C@@H](CC(C)C)C(=O)O)nn1-c1ccc(F)cc1` the figure was over 30 µM; with `COc1cccc(OC)c1-c1cc(C(=O)N2CC[C@H](C(=O)O)C2)nn1-c1ccc(F)cc1`, over 30 µM; with `COc1cccc(OC)c1-c1cc(C(=O)N[C@H](C(=O)O)C(C)C)nn1-c1ccc(F)cc1`, over 30 µM.
On the same count and under the same terms, with `COc1cccc(OC)c1-c1cc(C(=O)N[C@@H](CCC(N)=O)C(=O)O)nn1-c1ccc(F)cc1` the figure was over 30 µM; with `COc1cccc(OC)c1-c1cc(C(=O)NCC2CCCCC2)nn1-c1ccc(F)cc1`, over 30 µM; with `COc1cccc(OC)c1-c1cc(C(=O)N[C@H](C(=O)O)C2CCCCC2)n(-c2ccc(F)cc2)n1`, over 30 µM.
